pIC50: −log10 of the molar value. Active and inactive are the calls of the source. The rule behind the calls is not given here.
Columns and labels:
[1] = biological target: Signal transducer and activator of transcription 3 (Homo sapiens) (UniProt P40763); experiment: Inhibition of STAT3 in human MDA-MB-231 cells assessed as upregulation of p-p38 expression after 24 hrs by western blot analysis; format: cell-based
Outline: (§1)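 MDA-MB-231 cells, 1*10⁶ per well, were grown in DMEM for 24 h, serum-starved for 24 h, then treated for 24 h from DMSO solutions (final DMSO 0.1%; DMSO control). Cells were lysed in RIPA with protease and phosphatase inhibitors and protein equalized by BCA. 20-40 µg was run on 4-20% gels and transferred to PVDF, which was blocked in 5% BSA. Primary antibodies were applied overnight and secondary for 1 h, and band intensities were quantified by infrared imaging.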

[2] = biological target: Signal transducer and activator of transcription 3 (Homo sapiens) (UniProt P40763); experiment: Inhibition of STAT3 in human MDA-MB-231 cells assessed as downregulation of Bcl-xL expression after 24 hrs by western blot analysis; format: cell-based; outline: as §1
[3] = biological target: Signal transducer and activator of transcription 3 (Homo sapiens) (UniProt P40763); experiment: Inhibition of STAT3 in human MDA-MB-231 cells assessed as change in Bcl-2 expression at 0.8 to 1.6 uM after 24 hrs by western blot analysis; format: cell-based; outline: as §1
[4] = biological target: Signal transducer and activator of transcription 3 (Homo sapiens) (UniProt P40763); experiment: Inhibition of STAT3 in human MDA-MB-231 cells assessed as slight down regulation of pSTAT3 expression at 50 to 100 uM after 24 hrs by western blot analysis; format: cell-based; outline: as §1
[5] = biological target: Signal transducer and activator of transcription 3 (Homo sapiens) (UniProt P40763); experiment: Inhibition of STAT3 in human MDA-MB-231 cells assessed as downregulation of cyclinD1 expression at 5 to 25 uM after 24 hrs by western blot analysis; format: cell-based; outline: as §1
MDA-MB-231 [6] = experiment: Cell cycle arrest in human MDA-MB-231 cells assessed as accumulation of cells at G1 phase at 5 uM incubated for 48 hrs RNase/PI staining based flow cytometry assay (reference value: 64.3 %); format: functional
Outline: (§2)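 MDA-MB-231 cells, 5*10⁶ per 10 cm plate, were grown in DMEM for 24 h and then dosed for 48 h from DMSO stocks (final DMSO 0.1%; DMSO as control). Cells were trypsinized, washed twice in cold PBS and fixed in 70% ethanol overnight at -20°C. They were treated with 200 ug/mL RNase for 30 min, stained with 50 ug/mL PI at RT for 30 min, and DNA content was read by flow cytometry.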

MDA-MB-231 [7] = experiment: Cell cycle arrest in human MDA-MB-231 cells assessed as accumulation of cells at G2 phase at 5 uM incubated for 48 hrs RNase/PI staining based flow cytometry assay (reference value: 17.4 %); format: functional; outline: as §2
Histone deacetylase 1 = Histone deacetylase 1 (Homo sapiens, UniProt Q13547); experiment: Inhibition of human recombinant HDAC1 using fluorogenic HDAC substrate preincubated for 30 mins followed by substrate addition and measured after 15 mins by fluorogenic assay
[8] = biological target: T1, Protein deacetylase HDAC6 (Homo sapiens, UniProt Q9UBN7); experiment: Inhibition of human recombinant HDAC6 using fluorogenic HDAC substrate 3 preincubated for 30 mins followed by substrate addition and measured after 15 mins by fluorogenic assay
T1 sequence (Q9UBN7 whole entry): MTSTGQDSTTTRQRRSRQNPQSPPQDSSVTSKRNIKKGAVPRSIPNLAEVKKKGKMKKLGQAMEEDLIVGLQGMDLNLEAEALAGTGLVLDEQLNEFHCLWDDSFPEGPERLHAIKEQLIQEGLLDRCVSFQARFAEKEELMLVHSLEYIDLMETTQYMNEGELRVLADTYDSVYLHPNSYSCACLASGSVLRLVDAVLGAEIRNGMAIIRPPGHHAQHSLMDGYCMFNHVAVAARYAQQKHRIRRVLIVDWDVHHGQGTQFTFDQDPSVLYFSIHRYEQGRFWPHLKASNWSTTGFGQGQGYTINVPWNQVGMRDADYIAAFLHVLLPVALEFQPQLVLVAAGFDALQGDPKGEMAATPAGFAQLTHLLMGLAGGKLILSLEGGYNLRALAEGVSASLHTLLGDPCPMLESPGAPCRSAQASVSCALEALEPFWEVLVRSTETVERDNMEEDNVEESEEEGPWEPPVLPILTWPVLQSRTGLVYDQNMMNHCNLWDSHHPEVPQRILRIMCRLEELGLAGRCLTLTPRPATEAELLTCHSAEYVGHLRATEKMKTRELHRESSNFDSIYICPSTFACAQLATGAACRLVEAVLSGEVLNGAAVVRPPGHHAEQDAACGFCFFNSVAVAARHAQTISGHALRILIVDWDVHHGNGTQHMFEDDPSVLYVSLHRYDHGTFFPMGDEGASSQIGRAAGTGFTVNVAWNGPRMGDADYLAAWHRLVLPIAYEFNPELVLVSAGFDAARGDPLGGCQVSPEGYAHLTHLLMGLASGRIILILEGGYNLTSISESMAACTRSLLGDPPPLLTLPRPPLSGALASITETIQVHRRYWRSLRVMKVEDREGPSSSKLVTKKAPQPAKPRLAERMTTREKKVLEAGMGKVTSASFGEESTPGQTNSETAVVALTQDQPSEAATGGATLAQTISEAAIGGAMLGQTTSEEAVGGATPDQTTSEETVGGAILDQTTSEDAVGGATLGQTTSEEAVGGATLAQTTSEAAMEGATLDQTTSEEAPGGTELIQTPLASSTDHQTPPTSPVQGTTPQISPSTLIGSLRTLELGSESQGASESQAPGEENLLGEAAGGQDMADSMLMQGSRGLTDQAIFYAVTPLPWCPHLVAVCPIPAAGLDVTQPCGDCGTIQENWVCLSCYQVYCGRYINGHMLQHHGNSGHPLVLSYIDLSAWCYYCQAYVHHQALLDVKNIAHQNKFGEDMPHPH

A549 = experiment: cells; format: functional, cell-based; details: Homo sapiens, A549, 72 h
MCF7 = experiment: cells; format: functional, cell-based; details: Homo sapiens, MCF7, 72 h
MDA-MB-231 [9] = experiment: cells; format: functional, cell-based; details: Homo sapiens, MDA-MB-231, 72 h
Vero = experiment: cells; details: Chlorocebus sabaeus, 72 h
Histone deacetylase 8 = biological target: T2, Histone deacetylase 8 (Homo sapiens, UniProt Q9BY41); experiment: Inhibition of human recombinant HDAC8 using fluorogenic HDAC substrate class 2A preincubated for 30 mins followed by substrate addition and measured after 15 mins by fluorogenic assay
T2 sequence (Q9BY41 whole entry): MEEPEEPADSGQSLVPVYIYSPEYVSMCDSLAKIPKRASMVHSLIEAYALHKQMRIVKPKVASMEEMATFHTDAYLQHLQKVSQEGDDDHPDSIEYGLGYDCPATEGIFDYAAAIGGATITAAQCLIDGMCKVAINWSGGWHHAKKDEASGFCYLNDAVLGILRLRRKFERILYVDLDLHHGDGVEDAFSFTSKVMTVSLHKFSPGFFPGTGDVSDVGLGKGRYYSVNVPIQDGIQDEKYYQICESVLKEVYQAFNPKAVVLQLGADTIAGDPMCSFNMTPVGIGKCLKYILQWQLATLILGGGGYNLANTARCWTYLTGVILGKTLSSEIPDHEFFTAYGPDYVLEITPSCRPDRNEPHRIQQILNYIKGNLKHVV

Signal transducer and activator of transcription 3 (Homo sapiens), sequence (P40763 whole entry): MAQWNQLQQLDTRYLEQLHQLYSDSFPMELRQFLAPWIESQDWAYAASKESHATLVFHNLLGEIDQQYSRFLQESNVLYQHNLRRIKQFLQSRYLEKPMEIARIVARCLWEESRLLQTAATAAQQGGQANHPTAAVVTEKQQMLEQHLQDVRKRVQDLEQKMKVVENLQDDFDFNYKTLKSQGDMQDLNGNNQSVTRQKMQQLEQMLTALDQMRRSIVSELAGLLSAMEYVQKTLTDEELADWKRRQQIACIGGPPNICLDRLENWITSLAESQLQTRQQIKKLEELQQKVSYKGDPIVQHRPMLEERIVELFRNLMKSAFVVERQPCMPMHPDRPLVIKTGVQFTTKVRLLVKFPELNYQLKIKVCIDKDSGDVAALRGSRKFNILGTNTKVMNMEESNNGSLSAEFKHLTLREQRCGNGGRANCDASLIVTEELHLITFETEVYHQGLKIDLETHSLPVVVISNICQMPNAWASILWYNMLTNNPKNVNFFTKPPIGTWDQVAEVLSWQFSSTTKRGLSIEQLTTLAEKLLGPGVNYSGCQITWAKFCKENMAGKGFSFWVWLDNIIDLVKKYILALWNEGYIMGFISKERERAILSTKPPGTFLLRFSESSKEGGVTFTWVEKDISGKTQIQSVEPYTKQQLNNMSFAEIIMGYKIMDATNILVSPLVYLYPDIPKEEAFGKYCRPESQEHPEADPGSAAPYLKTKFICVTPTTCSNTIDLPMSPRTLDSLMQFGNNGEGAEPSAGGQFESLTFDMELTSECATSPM
Histone deacetylase 1, sequence (Q13547 whole entry): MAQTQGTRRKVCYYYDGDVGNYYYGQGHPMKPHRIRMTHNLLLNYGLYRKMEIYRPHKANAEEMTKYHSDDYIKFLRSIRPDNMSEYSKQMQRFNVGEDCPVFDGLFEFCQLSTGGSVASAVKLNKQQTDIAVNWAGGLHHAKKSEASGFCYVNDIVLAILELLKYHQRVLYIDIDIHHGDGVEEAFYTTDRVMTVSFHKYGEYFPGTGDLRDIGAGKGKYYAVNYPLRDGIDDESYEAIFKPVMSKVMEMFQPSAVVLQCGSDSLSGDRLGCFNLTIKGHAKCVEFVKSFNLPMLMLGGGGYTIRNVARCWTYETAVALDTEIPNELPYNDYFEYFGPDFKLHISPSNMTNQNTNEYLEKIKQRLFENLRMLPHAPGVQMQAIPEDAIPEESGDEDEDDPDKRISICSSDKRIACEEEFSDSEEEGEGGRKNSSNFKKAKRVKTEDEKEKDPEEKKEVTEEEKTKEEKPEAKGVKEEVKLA

| inhibition [1] | inhibition [2] | inhibition [3] | inhibition [4] | inhibition [5] | pIC50 (Histone deacetylase 1) | pIC50 [8] | pIC50 (A549) | pIC50 (MCF7) | pIC50 (MDA-MB-231 [9]) | pIC50 (Histone deacetylase 8) | SMILES | Activity (MDA-MB-231 [6]) [%] | Activity (MDA-MB-231 [7]) [%] | pIC50 (Vero) |
| --- | --- | --- | --- | --- | --- | --- | --- | --- | --- | --- | --- | --- | --- | --- |
| Dose-dependent effect | Dose-dependent effect | inactive | Active | Active |  |  |  |  |  |  | O=C(CCCCCCC(=O)Nc1ccccc1)NO [VORINOSTAT] | 18.2 | 65.1 |  |
|  |  |  |  |  | 5.43 | 7.14 | 5.00 | 5.03 | 5.27 |  | CCc1nc(N)nc(N)c1-c1ccc(-c2ccc(/C=C/C(=O)NO)cc2)cc1 |  |  | 5.16 |
|  |  |  |  |  |  |  | 3.94 | 4.02 | 4.02 |  | CCOC(=O)CCCCCCCn1cc(-c2ccc(-c3c(N)nc(N)nc3CC)cc2)nn1 |  |  | 3.95 |
|  |  |  |  |  | 6.59 | 7.34 |  |  | 4.42 | 5.55 | CCc1nc(N)nc(N)c1-c1ccc(-c2cn(CCCCCC(=O)NO)nn2)cc1 |  |  |  |

Reference: ChEMBL document CHEMBL4627284, “Pyrimethamine conjugated histone deacetylase inhibitors: Design, synthesis and evidence for triple negative breast cancer selective cytotoxicity” (Bioorg Med Chem, 2020)
